# A selection: hits, their analogues and other compounds. The true share with any hit is near 3.1%.
# NadD block: inhibitors of S. aureus NadD, primary screen, biochemical, colorimetric, uHTS; inhibition, % at 20 µM; actives 0.78% (n = 360,000); purified NadD enzyme, colorimetric absorbance read-out; AID 602399, 2012; in the data active means inhibition above about 26%
# PP1 inh: PP1-alpha phosphatase inhibitors, primary screen, counter-screen for PP5 inhibitor project, biochemical, fluorescence, OMFP substrate, single point; Serine/threonine-protein phosphatase PP1-alpha catalytic subunit (Homo sapiens), P62136; purified PP1alpha; inhibition, % at 6.7 µM; actives 0.9% (n = 320,000); AID 2235, 2010;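 active means inhibition above the mean inhibition of all tested compounds plus 3 SD, computed separately for each screening campaign, cut at about 15% in these data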
# core dimer inh: inhibitors of HCV core protein dimerization, primary screen, biochemical, TR-FRET, high-throughput. TR-FRET GST/Flag-core106 dimerization, 1536-well. inhibition, % at 5 µM. actives 0.33% (n = 300,000);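 active means inhibition above the mean of all tested compounds plus 3 SD, set per screening campaign, cut at about 45% in these data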
#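 Assay system: GST-tagged and Flag-tagged HCV core protein residues 1-106 / Times: compound-protein-antibody incubation 4 h at 22.5 °C / Signal: time-resolved FRET, ex 340 nm, em 617 and 671 nm / Evaluation: % inhibition based on acceptor/donor emission ratio / Benchmarks: wells lacking GST-core106 and wells with excess unlabelled core106 / Repeats: singlicate, one well per compound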
# PP5 inh: PP5 phosphatase inhibitors, primary screen, biochemical, fluorescence. Serine/threonine-protein phosphatase 5 (Homo sapiens), P53041. purified PP5c, OMFP substrate fluorescence. inhibition, % at 6.7 µM. actives 0.18% (n = 320,000). AID 1987, 2009;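 active means inhibition above the campaign's mean inhibition across all tested compounds plus 3 SD, cut at about 9.5% in these data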;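 further: 0% = DMSO only and 100% = 100 µM cantharidin control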
# Target sequence (P53041 whole entry, looked up): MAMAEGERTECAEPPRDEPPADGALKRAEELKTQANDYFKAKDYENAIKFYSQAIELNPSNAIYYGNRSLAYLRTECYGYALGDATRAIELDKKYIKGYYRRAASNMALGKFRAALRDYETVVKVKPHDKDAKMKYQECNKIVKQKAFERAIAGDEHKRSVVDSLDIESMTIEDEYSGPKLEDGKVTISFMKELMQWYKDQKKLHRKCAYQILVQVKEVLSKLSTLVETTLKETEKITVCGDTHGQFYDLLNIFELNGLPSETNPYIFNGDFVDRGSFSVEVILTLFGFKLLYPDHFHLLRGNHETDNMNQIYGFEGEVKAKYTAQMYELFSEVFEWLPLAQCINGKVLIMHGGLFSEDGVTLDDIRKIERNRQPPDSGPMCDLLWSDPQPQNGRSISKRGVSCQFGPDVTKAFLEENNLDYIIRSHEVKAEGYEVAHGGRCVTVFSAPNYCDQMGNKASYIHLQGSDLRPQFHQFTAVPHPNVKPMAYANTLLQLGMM
# CTSL1 counter: Fasciola hepatica cathepsin L1 inhibitors, primary screen, counter-screen for PFM18AAP inhibitor project, biochemical, QFRET, fluorogenic peptide substrate; recombinant F. hepatica cathepsin L1, Z-Leu-Arg-MCA fluorescence; actives 0.49% (n = 300,000); AID 1906, 2009; inhibition, % at 5.96 µM;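 active means inhibition above the mean of all tested compounds plus 3 SD, set per screening campaign, cut at about 17% in these data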;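 further: 0% = plate median of test compound wells and 100% = 1 µM Z-Phe-Ala-diazomethylketone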
# Myeloid diff MLP: induction of myeloid progenitor differentiation, primary screen, cell-based, flow cytometry, MLPCN library; ER-HoxA9 myeloid progenitors, lysozyme-GFP differentiation; calls only at 10 µM; actives 1% (n = 360,000);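 active means normalized GFP-positive differentiation at or above the plate's own cutoff, the solvent-only control mean plus 3 SD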;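 further: cells exposed to compound for four days before flow analysis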
# Active calls of the source: *; i = inactive; ? = inconclusive; . = not tested or not shown; + = active, no number.
SMILES,NadD block,PP1 inh,core dimer inh,PP5 inh,CTSL1 counter,Myeloid diff MLP
Nc1cc(C(=O)OCC(=O)Nc2cccc(S(=O)(=O)N3CCOCC3)c2)ccc1Cl,-1,.,.,.,.,i
O=C(COc1coc(CN2CCc3ccccc32)cc1=O)N1CCCCC1,2,3,-3,-1,21*,i
CC(C)(C)NC(=O)CCc1nnc(Cc2c[nH]c3ccccc23)o1,0,-2,-4,3,-3,i
Cc1ccc(S(=O)(=O)/N=C2/NC(=O)/C(=C/c3ccc(Br)o3)S2)cc1,9,10,11,3,4,i
O=C(c1ccc(Br)cc1)N1CCN(c2ncccn2)CC1,-6,-1,1,-2,-4,i
COc1ccc(C(=O)NCCC(=O)N2CCC3(CC2)NCCc2[nH]cnc23)cc1,-8,-1,0,0,-2,i
COc1ccc(-c2cc(C(=O)N3CCN(c4ccccn4)CC3)c3ccccc3n2)cc1,9,2,6,3,-5,+
COc1cc(C(=O)NC2CC(C)(C)CC(C)(C)C2)ccc1OC1CCN(C(C)=O)CC1,-1,.,.,.,.,i
COc1ccc(N=Cc2nc(-c3ccccc3)oc2OC(=O)c2ccccc2)cc1,-2,1,5,2,22*,i
COc1cccc(CC2(CO)CCCN(Cc3cn[nH]c3-c3ccccc3)C2)c1 (centres undefined),-5,2,-3,0,3,+
C#CCOCCOCCOCCNc1nc(N2CCN(C(=O)[C@H]([C@@H](C)CC)n3cc(CCCCN)nn3)CC2)nc(N2CCN(C(=O)[C@H](CCCCN)n3cc(CC(C)O)nn3)CC2)n1 (some centres undefined),-4,1,-13,3,1,+
COc1cccc(OCCOCCN(C)CCO)c1,5,6,1,3,11,+
CC(C)CC(NC(N)=O)C(=O)NCc1ccccc1Cl (centres undefined),7,1,1,-1,0,+
Cc1ccc(S(=O)(=O)N2CCCc3cc(NC(=O)c4c(F)cccc4F)ccc32)cc1,-4,-1,9,2,0,+
CCN1CCN(CCC(=O)Nc2ccc(F)c(F)c2)CC1,-4,-5,6,1,-3,i
CCCn1c(N)c(N2CCCCC2)c(=O)n(CC(=O)Nc2cccc(S(=O)(=O)N(C)C)c2)c1=O,3,.,.,.,.,i
OC[C@@H](O)C(O)[C@@H](O)CO (some centres undefined),2,.,.,.,.,i
O=C(Nc1cc(C(F)(F)F)ccc1N1CCOCC1)c1cccc(S(=O)(=O)N2CCOCC2)c1,-2,.,.,.,.,i
CC(=O)N(C(C)=O)c1ccc2c(c1)OCCO2,1,.,.,.,.,i
COc1ccc2oc(-c3ccc(C)c(NC(=O)CSc4ccc(Cl)cc4)c3)nc2c1,-5,-1,10,0,3,+
NC(=O)c1oc2ccccc2c1NC(=O)c1ccc([N+](=O)[O-])o1,-2,2,8,-1,26*,?
CC1(C)Cc2ccccc2C2=NNC(=O)C2=N1,5,-4,-24,0,-1,+
COc1ccc(CSc2nncn2N)cc1Br,-4,-2,-10,-3,19*,i
N[C@@H](Cc1ccccc1)C(=O)N1CCC(C(=O)N[C@@H](CCC(=O)O)C(=O)O)CC1,-4,1,1,0,-2,i
O=C(COC(=O)CC1CCCC1)Nc1ccc(Br)cc1F,1,.,.,.,.,i
SMILES,NadD block,PP1 inh,core dimer inh,PP5 inh,CTSL1 counter,Myeloid diff MLP
CC(C)C[C@@H](CN=[N+]=[N-])N1CCN(C)CCC1=O,3,-6,-13,-1,1,i
O=C(Cc1coc2ccc3ccccc3c12)N1CCN(c2ncccn2)CC1,7,3,53*,2,-1,i
CCCCCn1c(NC(=O)c2ccco2)c(S(=O)(=O)c2ccc(C)cc2)c2nc3ccccc3nc21,14,9,23,1,9,+
COc1ccc(CN(C)C(C)C(=O)Nc2ccc(S(=O)(=O)N3CCCCC3)cc2)cc1F (centres undefined),-2,1,.,3,.,i
CCN(CC)c1ccc(/C=C2\C(=N)N3N=C(CC(=O)N4CCOCC4)SC3=NC2=O)cc1,18,1,-2,0,4,+
C[n+]1c2n(c3ccccc31)N=C(c1ccc(Cl)cc1)CS2,12,0,4,-2,0,+
CN(CC(=O)Nc1c(Cl)cccc1Cl)C(=O)c1cccc(-n2cccc2)c1,1,-4,33,0,3,i
O=C1NC[C@H](CCCCN2C[C@H](Cc3ccc(O)cc3)N(CCc3ccccc3)C(=O)C2=O)N(Cc2ccccc2)C1=O,19,.,.,.,.,i
COc1ccc(-n2nnnc2CNC(=O)C2CC(=O)N(c3ccc(Cl)cc3)C2)cc1 (centres undefined),-4,0,0,2,3,i
Cc1ccc(S(=O)(=O)c2c(N)n(Cc3ccco3)c3nc4ccccc4nc23)cc1C,47*,6,14,3,1,i
Cc1cc(C)cc(Oc2coc3cc(O)ccc3c2=O)c1,3,-5,-13,2,17*,i
CC1(C)OC(=O)C2=C(C[C@@H](CCOCc3ccccc3)O[C@H]2c2ccc(F)cc2)O1,-8,.,.,.,.,i
O=C(NC(c1ccc(F)cc1)c1ccc2ccccc2n1)C1CCN(CCOc2ccc(F)cc2)CC1 (centres undefined),2,.,.,.,.,+
Cc1cc(/C=C2\SC(=S)NC2=O)c(C)n1C,35*,2,0,1,1,+
O=C(NC1CCC(O)CC1)c1ccc(NS(=O)(=O)c2cccc([N+](=O)[O-])c2)cc1 (centres undefined),5,2,.,2,.,i
O=C(NNC(=O)c1cc2cc3ccccc3nc2s1)c1cccc(Cl)c1,27,11,58*,-1,2,i
COc1ccc(C(=S)N2CCOCC2)cc1OC(=O)c1ccccc1,-10,0,10,2,2,i
N#Cc1ccc(-c2csc(NNC(=O)c3ccccc3)n2)cc1,4,3,6,2,1,i
CC1(c2ccccc2)CC(C)(C)N2C(=O)/C(=C3\SC(=S)NC3=O)c3cccc1c32 (centres undefined),35*,-3,2,-1,1,i
CS(=O)(=O)c1nc(S(=O)(=O)c2ccc(Cl)cc2)c(N2CCN(CCO)CC2)s1,-5,-1,5,2,1,+
